ChEMBL document CHEMBL3286304, “Cytotoxicity and DNA binding property of the dimers of triphenylethylene-coumarin hybrid with one amino side chain” (Bioorg Med Chem Lett, 2014)
Activity calls are given as the source filed them. No cut-off for these calls is given here.

Key:
MCF7 = assay: Antiproliferative activity against human MCF7 cells after 48 hrs by MTT assay; type: functional, cell-based; details: MCF7, 48 h
K562 = assay: Antiproliferative activity against human K562 cells after 48 hrs by MTT assay; type: functional, cell-based; details: K562, 48 h
HeLa = assay: Antiproliferative activity against human HeLa cells after 48 hrs by MTT assay; type: functional, cell-based
A549 = assay: Antiproliferative activity against human A549 cells after 48 hrs by MTT assay; type: functional, cell-based; details: A549, 48 h
Calf thymus DNA [1] = assay: Binding affinity to calf thymus DNA assessed as change in melting temperature at 5 uM after 10 mins by thermal denaturation assay; type: nucleic-acid assay; details: Bos taurus
In short: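 Melting curves of Ct-DNA (5.0 × 10^-5 M) with or without dimer at 5.0 × 10^-6 M in 1 mM phosphate buffer pH 7.4, 5 mM NaCl, 2% DMSO; heated over roughly 55–85 °C; ΔTm taken relative to DNA alone.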

Calf thymus DNA [2] = assay: Binding affinity to calf thymus DNA assessed as DNA intercalation at 20 uM at pH 7.4 after 10 mins by circular dichroism analysis; type: nucleic-acid assay; details: Bos taurus
In short: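 CD spectra of Ct-DNA (5.0 × 10^-5 M) alone and with dimer at 2.0 × 10^-5 M in 10 mM phosphate buffer pH 7.4, 50 mM NaCl, 2% DMSO, 25 °C.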

Calf thymus DNA [3] = assay: Binding affinity to calf thymus DNA assessed as hyperchromicity at 50 uM at 25 degC at pH 7.4 after 10 mins by UV-vis spectrophotometry; type: nucleic-acid assay; details: Bos taurus
In short: (§1)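 Ct-DNA titrated (0–180 µM for some dimers, 0–160 µM for others) into dimer at 5.0 × 10^-5 M in 10 mM phosphate buffer pH 7.4, 50 mM NaCl, 2% DMSO, 25 °C; UV–vis absorption followed at λmax; binding constant K by double inverse method.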

Calf thymus DNA [4] = assay: Binding affinity to calf thymus DNA assessed as hypsochromic shift at 50 uM at 25 degC at pH 7.4 after 10 mins by UV-vis spectrophotometry; type: nucleic-acid assay; details: Bos taurus; in short: as §1
Calf thymus DNA [5] = assay: Binding affinity to calf thymus DNA at 25 degC at pH 7.4 after 10 mins by UV-vis spectrophotometry; type: nucleic-acid assay; details: Bos taurus; in short: as §1
Calf thymus DNA [6] = assay: Binding affinity to calf thymus DNA at 25 degC at pH 7.4 after 10 mins by Stern-Volmer plot analysis; type: nucleic-acid assay; details: Bos taurus
In short: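 Dimer (5.0 × 10^-5 M) titrated with Ct-DNA 0–180 µM in 10 mM phosphate pH 7.4, 50 mM NaCl, 2% DMSO, 25 °C; fluorescence emission near 465 nm, excitation 330–345 nm by compound, slits 5.0 nm; F/F0 versus DNA concentration, Stern–Volmer fitting gives binding constant.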

[7] = Cytotoxicity against mouse skull osteoblasts at 10 uM after 48 hrs by MTT assay; type: cell-based; details: osteoblast
[8] = Cytotoxicity against mouse skull osteoblasts at 20 uM after 48 hrs by MTT assay; type: cell-based; details: osteoblast
[9] = Cytotoxicity against mouse skull osteoblasts at 40 uM after 48 hrs by MTT assay; type: cell-based; details: osteoblast
[10] = Cytotoxicity against mouse skull osteoblasts at 1 uM after 48 hrs by MTT assay; type: cell-based; details: osteoblast
[11] = Cytotoxicity against mouse skull osteoblasts at 100 uM after 48 hrs by MTT assay; type: cell-based; details: osteoblast

Structure (SMILES)	IC50 (MCF7) [µM]	IC50 (K562) [µM]	IC50 (HeLa) [µM]	IC50 (A549) [µM]	ΔTm (Calf thymus DNA [1]) [°C]	Activity (Calf thymus DNA [2])	Activity (Calf thymus DNA [3]) [%]	Activity (Calf thymus DNA [4]) [nm]	Kb (Calf thymus DNA [5])	Kb (Calf thymus DNA [6])	Activity [7] [%]	Activity [8] [%]	Activity [9] [%]	Activity [10] [%]	Activity [11] [%]
O=C(Nc1ccc(-c2c(-c3ccc(OCCN4CCCC4)cc3)c3ccccc3oc2=O)cc1)c1cccc(C(=O)Nc2ccc(-c3c(-c4ccc(OCCN5CCCC5)cc4)c4ccccc4oc3=O)cc2)c1	29.5	15.2	31	15.2											
O=C(CC(=O)Nc1ccc(-c2c(-c3ccc(OCCN4CCCCC4)cc3)c3ccccc3oc2=O)cc1)Nc1ccc(-c2c(-c3ccc(OCCN4CCCCC4)cc3)c3ccccc3oc2=O)cc1	8.57	0.98	7.82	8.44	6	Active	47	2	4.5 ×10⁵ /M	6.9 ×10⁵ /M	0.3	0.6	20.1	-8.4	36.2
O=C(CCCCC(=O)Nc1ccc(-c2c(-c3ccc(OCCN4CCCC4)cc3)c3ccccc3oc2=O)cc1)Nc1ccc(-c2c(-c3ccc(OCCN4CCCC4)cc3)c3ccccc3oc2=O)cc1	37.6	28	36.4	22.3											
O=C(CC(=O)Nc1ccc(-c2c(-c3ccc(OCCN4CCCC4)cc3)c3ccccc3oc2=O)cc1)Nc1ccc(-c2c(-c3ccc(OCCN4CCCC4)cc3)c3ccccc3oc2=O)cc1	3.52	3.23	6.49	7.73							-1.3	0.8	14.5	-10.4	27.4
Nc1ccc(-c2c(-c3ccc(OCCN4CCCCC4)cc3)c3ccccc3oc2=O)cc1	43.8	> 50	> 50	> 50											
O=C(CCCCC(=O)Nc1ccc(-c2c(-c3ccc(OCCN4CCCCC4)cc3)c3ccccc3oc2=O)cc1)Nc1ccc(-c2c(-c3ccc(OCCN4CCCCC4)cc3)c3ccccc3oc2=O)cc1	35.4	23.8	34.4	27	5.1	Active	40	1.5	1.5 ×10⁵ /M	3.8 ×10⁵ /M					

The next lines start with results.

IC50 (MCF7) [µM]	IC50 (K562) [µM]	IC50 (HeLa) [µM]	IC50 (A549) [µM]	ΔTm (Calf thymus DNA [1]) [°C]	Activity (Calf thymus DNA [2])	Activity (Calf thymus DNA [3]) [%]	Activity (Calf thymus DNA [4]) [nm]	Kb (Calf thymus DNA [5])	Kb (Calf thymus DNA [6])	Structure (SMILES)	Activity [7] [%]	Activity [8] [%]	Activity [9] [%]	Activity [10] [%]	Activity [11] [%]
35.9	18.9	42.5	16.9							O=C(CCCCCCCCC(=O)Nc1ccc(-c2c(-c3ccc(OCCN4CCCC4)cc3)c3ccccc3oc2=O)cc1)Nc1ccc(-c2c(-c3ccc(OCCN4CCCC4)cc3)c3ccccc3oc2=O)cc1					
> 50	> 50	> 50	> 50	2	Active	32	0.5	4.8 ×10⁴ /M	1.3 ×10⁴ /M	O=C(Nc1ccc(-c2c(-c3ccc(OCCN4CCCCC4)cc3)c3ccccc3oc2=O)cc1)c1cccc(C(=O)Nc2ccc(-c3c(-c4ccc(OCCN5CCCCC5)cc4)c4ccccc4oc3=O)cc2)c1					
> 50	> 50	> 50	> 50	2.5	Active	35	1.5	5.3 ×10⁴ /M	2.1 ×10⁴ /M	O=C(CCCCCCCCC(=O)Nc1ccc(-c2c(-c3ccc(OCCN4CCCCC4)cc3)c3ccccc3oc2=O)cc1)Nc1ccc(-c2c(-c3ccc(OCCN4CCCCC4)cc3)c3ccccc3oc2=O)cc1					
45.7	> 50	> 50	> 50							Nc1ccc(-c2c(-c3ccc(OCCN4CCCC4)cc3)c3ccccc3oc2=O)cc1					
